Reference: ChEMBL document CHEMBL4177770, “Discovery of MK-6169, a Potent Pan-Genotype Hepatitis C Virus NS5A Inhibitor with Optimized Activity against Common Resistance-Associated Substitutions” (J Med Chem, 2018)
Changes are numbered by the printed parent chain.

Experiments:
[1] = molecular target: T1, Nonstructural protein 5A (Hepatitis C virus) (UniProt Q5L478); experiment: Inhibition of NS5A in HCV genotype 4a infected in HuH7 replicon cells assessed as decrease in viral replication after 3 days by RT-PCR method; type: cell-based; details: Hepatitis C virus subtype 4a
T1 sequence (whole entry): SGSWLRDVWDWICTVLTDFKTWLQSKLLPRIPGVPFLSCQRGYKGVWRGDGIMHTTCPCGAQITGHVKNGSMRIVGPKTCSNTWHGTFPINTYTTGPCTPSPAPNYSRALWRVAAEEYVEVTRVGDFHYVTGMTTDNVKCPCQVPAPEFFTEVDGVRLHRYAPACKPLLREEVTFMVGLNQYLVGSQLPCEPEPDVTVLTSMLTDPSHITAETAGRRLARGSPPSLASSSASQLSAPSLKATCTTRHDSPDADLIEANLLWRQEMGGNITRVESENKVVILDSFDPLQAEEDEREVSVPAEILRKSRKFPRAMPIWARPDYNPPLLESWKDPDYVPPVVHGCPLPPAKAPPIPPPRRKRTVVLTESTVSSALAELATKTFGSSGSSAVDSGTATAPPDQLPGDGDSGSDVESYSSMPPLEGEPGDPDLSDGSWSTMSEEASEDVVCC

[2] = molecular target: T1, Nonstructural protein 5A (Hepatitis C virus); experiment: Inhibition of NS5A L31V mutant in HCV genotype 1a infected in HuH7 replicon cells assessed as decrease in viral replication after 3 days by RT-PCR method; type: cell-based; details: Hepatitis C virus subtype 1a
[3] = tested on: Hepatitis C virus subtype 1a; experiment: Resistance ratio of EC90 for NS5A Y93H mutant in HCV genotype 1a infected in HuH7 replicon cells to EC90 for NS5A in HCV genotype 1a infected in HuH7 replicon cells; type: cell-based
[4] = molecular target: T1, Nonstructural protein 5A (Hepatitis C virus); experiment: Inhibition of NS5A in HCV genotype 3a infected in HuH7 replicon cells assessed as decrease in viral replication after 3 days by RT-PCR method; type: cell-based; details: Hepatitis C virus subtype 3a
[5] = tested on: T2, Nonstructural protein 5A (Hepatitis C virus), Q5L478 [Y93H]; experiment: Inhibition of NS5A Y93H mutant in HCV genotype 1a infected in HuH7 replicon cells assessed as decrease in viral replication after 3 days by RT-PCR method; type: cell-based; details: Hepatitis C virus subtype 1a
T2 sequence (whole entry): T1 sequence (whole entry) with Y93H

[6] = molecular target: T1, Nonstructural protein 5A (Hepatitis C virus); experiment: Inhibition of NS5A in HCV genotype 1b infected in HuH7 replicon cells assessed as decrease in viral replication after 3 days by RT-PCR method; type: cell-based; details: Hepatitis C virus subtype 1b
[7] = molecular target: T1, Nonstructural protein 5A (Hepatitis C virus); experiment: Inhibition of NS5A L31M mutant in HCV genotype 2b infected in HuH7 replicon cells assessed as decrease in viral replication after 3 days by RT-PCR method; type: cell-based; details: Hepatitis C virus subtype 2b
[8] = molecular target: T1, Nonstructural protein 5A (Hepatitis C virus); experiment: Inhibition of NS5A in HCV genotype 1a infected in HuH7 replicon cells assessed as decrease in viral replication after 3 days by RT-PCR method; type: cell-based; details: Hepatitis C virus subtype 1a
[9] = Resistance ratio of EC90 for NS5A in HCV genotype 1b infected in HuH7 replicon cells to EC90 for NS5A in HCV genotype 1a infected in HuH7 replicon cells; type: cell-based
[10] = Resistance ratio of EC90 for NS5A in HCV genotype 3a infected in HuH7 replicon cells to EC90 for NS5A in HCV genotype 1a infected in HuH7 replicon cells; type: cell-based
[11] = Resistance ratio of EC90 for NS5A in HCV genotype 4a infected in HuH7 replicon cells to EC90 for NS5A in HCV genotype 1a infected in HuH7 replicon cells; type: cell-based
[12] = tested on: Hepatitis C virus subtype 1a; experiment: Resistance ratio of EC90 for NS5A L31V mutant in HCV genotype 1a infected in HuH7 replicon cells to EC90 for NS5A in HCV genotype 1a infected in HuH7 replicon cells; type: cell-based
[13] = Resistance ratio of EC90 for NS5A L31M mutant in HCV genotype 2b infected in HuH7 replicon cells to EC90 for NS5A in HCV genotype 1a infected in HuH7 replicon cells; type: cell-based
[14] = Oral bioavailability in Wistar Han rat at 10 mg/kg by LC/MS method; type: ADME, organism-based; details: in vivo
Summary of the method: (§1)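 Male Wistar Han rats, two per dosing group, dosed orally at 10 mg/kg in 10% TWEEN. Plasma was separated from collected blood by centrifugation and analysed by LC/MS.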

[15] = AUC in Wistar Han rat at 10 mg/kg, po by LC/MS method; type: ADME, organism-based; details: in vivo; summary of the method: as §1
[16] = Clearance in Wistar Han rat at 2 mg/kg, iv by LC/MS method; type: ADME, organism-based; details: in vivo
Summary of the method: (§2)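 Male Wistar Han rats, two per group, dosed IV at 2 mg/kg in 60% PEG200. Plasma was obtained by centrifuging the blood, and compound concentrations were measured by LC/MS.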

[17] = Cmax in Wistar Han rat at 10 mg/kg, po by LC/MS method; type: ADME, organism-based; design: dose 10 mg/kg, route oral; details: in vivo; summary of the method: as §1
[18] = Half life in Wistar Han rat at 2 mg/kg, iv by LC/MS method; type: ADME, organism-based; details: in vivo; summary of the method: as §2
[19] = Drug level in Wistar Han rat at 10 mg/kg, po measured at 24 hrs by LC/MS method; type: ADME, organism-based; details: in vivo, read-out: Drug uptake; summary of the method: as §1

Compound: COC(=O)N[C@H](C(=O)N1CCC[C@H]1c1ncc(-c2cc(F)c3c(c2)O[C@@H](c2cc4ccccc4s2)n2c-3cc3cc(-c4cnc([C@@H]5CCCN5C(=O)[C@@H](NC(=O)OC)C5CCOCC5)[nH]4)ccc32)[nH]1)C(C)C
- EC90 [1]: 4 pM
- EC90 [2]: 8 pM
- Ratio [3]: 20
- EC90 [4]: 11 pM
- EC90 [5]: 111 pM
- EC90 [6]: 3 pM
- EC90 [7]: 57 pM
- EC90 [8]: 5 pM

Compound: COC(=O)N[C@H](C(=O)N1CCC[C@H]1c1ncc(-c2cc(F)c3c(c2)O[C@@H](c2ccc(C(F)(F)F)s2)n2c-3cc3cc(-c4cnc([C@@H]5CCCN5C(=O)[C@@H](NC(=O)OC)C5CCOCC5)[nH]4)ccc32)[nH]1)C(C)C
- EC90 [1]: 3 pM
- EC90 [2]: 5 pM
- Ratio [9]: < 10
- Ratio [10]: < 10
- Ratio [3]: < 10
- EC90 [4]: 6 pM
- Ratio [11]: < 10
- EC90 [5]: 23 pM
- EC90 [6]: 5 pM
- EC90 [7]: 10 pM
- Ratio [12]: < 10
- Ratio [13]: < 10
- EC90 [8]: 3 pM

Compound: COC(=O)N[C@H](C(=O)N1CCC[C@H]1c1ncc(-c2cc(F)c3c(c2)O[C@@H](c2cc4c(s2)CCC4)n2c-3cc3cc(-c4cnc([C@@H]5CCCN5C(=O)[C@@H](NC(=O)OC)C5CCOCC5)[nH]4)ccc32)[nH]1)C(C)C
- EC90 [1]: 4 pM
- EC90 [2]: 13 pM
- Ratio [9]: < 10
- Ratio [10]: < 10
- Ratio [3]: < 10
- EC90 [4]: 22 pM
- Ratio [11]: < 10
- EC90 [5]: 39 pM
- EC90 [6]: 5 pM
- EC90 [7]: 64 pM
- Ratio [12]: < 10
- Ratio [13]: < 10
- EC90 [8]: 5 pM

Compound: CCCc1ccc([C@@H]2Oc3cc(-c4cnc([C@@H]5CCCN5C(=O)[C@@H](NC(=O)OC)C(C)C)[nH]4)cc(F)c3-c3cc4cc(-c5cnc([C@@H]6CCCN6C(=O)[C@@H](NC(=O)OC)C6CCOCC6)[nH]5)ccc4n32)s1
- EC90 [1]: 2 pM
- EC90 [2]: 3 pM
- Ratio [9]: < 10
- Ratio [10]: < 10
- Ratio [3]: < 10
- EC90 [4]: 5 pM
- Ratio [11]: < 10
- EC90 [5]: 9 pM
- EC90 [6]: 6 pM
- EC90 [7]: 12 pM
- Ratio [12]: < 10
- Ratio [13]: < 10
- EC90 [8]: 2 pM

Compound: COC(=O)N[C@H](C(=O)N1CCC[C@H]1c1ncc(-c2cc(F)c3c(c2)O[C@@H](c2ccc(C(F)F)s2)n2c-3cc3cc(-c4cnc([C@@H]5CCCN5C(=O)[C@@H](NC(=O)OC)C5CCOCC5)[nH]4)ccc32)[nH]1)C(C)C
- EC90 [1]: 4 pM
- EC90 [2]: 5 pM
- Ratio [9]: < 10
- Ratio [10]: < 10
- Ratio [3]: < 10
- EC90 [4]: 10 pM
- Ratio [11]: < 10
- EC90 [5]: 15 pM
- EC90 [6]: 6 pM
- EC90 [7]: 16 pM
- Ratio [12]: < 10
- Ratio [13]: < 10
- EC90 [8]: 4 pM

Compound: COC(=O)N[C@H](C(=O)N1CCC[C@H]1c1ncc(-c2cc(F)c3c(c2)O[C@@H](c2ccc4c(c2)CCCO4)n2c-3cc3cc(-c4cnc([C@@H]5CCCN5C(=O)[C@@H](NC(=O)OC)C5CCOCC5)[nH]4)ccc32)[nH]1)C(C)C
- EC90 [1]: 6 pM
- EC90 [2]: 7 pM
- Ratio [9]: < 10
- Ratio [10]: < 10
- Ratio [3]: < 10
- EC90 [4]: 9 pM
- Ratio [11]: < 10
- EC90 [5]: 356 pM
- EC90 [6]: 3 pM
- EC90 [7]: 1070 pM
- Ratio [12]: < 10
- Ratio [13]: < 10
- EC90 [8]: 5 pM

Compound: COC(=O)N[C@H](C(=O)N1CCC[C@H]1c1ncc(-c2cc(F)c3c(c2)O[C@@H](c2ccc4c(c2)OCCC4)n2c-3cc3cc(-c4cnc([C@@H]5CCCN5C(=O)[C@@H](NC(=O)OC)C5CCOCC5)[nH]4)ccc32)[nH]1)C(C)C
- EC90 [1]: 7 pM
- EC90 [2]: 5 pM
- bioavailability [14]: 0.8%
- Ratio [9]: < 10
- Ratio [10]: < 10
- AUC [15]: 0.13 µM·h
- clearance [16]: 11 mL/min/kg
- Ratio [3]: < 10
- EC90 [4]: 8 pM
- Ratio [11]: < 10
- EC90 [5]: 35 pM
- EC90 [6]: 6 pM
- EC90 [7]: 19 pM
- Ratio [12]: < 10
- Ratio [13]: < 10
- EC90 [8]: 4 pM
- Cmax [17]: 32 nM
- half-life [18]: 3.2 h

Compound: COC(=O)N[C@H](C(=O)N1CCC[C@H]1c1ncc(-c2cc(F)c3c(c2)O[C@@H](c2ccc(C4CC4)s2)n2c-3cc3cc(-c4cnc([C@@H]5CCCN5C(=O)[C@@H](NC(=O)OC)C5CC6CCC(C5)O6)[nH]4)ccc32)[nH]1)C(C)C (some centres not stated)
- EC90 [1]: 8 pM
- EC90 [2]: 6 pM
- bioavailability [14]: 2.5%
- AUC [15]: 0.33 µM·h
- clearance [16]: 13 mL/min/kg
- concentration at 24 h [19]: 3 nM
- EC90 [4]: 12 pM
- EC90 [5]: 28 pM
- EC90 [6]: 4 pM
- EC90 [7]: 19 pM
- EC90 [8]: 5 pM
- Cmax [17]: 24 nM
- half-life [18]: 3.9 h

Compound: CCc1ccc([C@@H]2Oc3cc(-c4cnc([C@@H]5CCCN5C(=O)[C@@H](NC(=O)OC)[C@@H]5CCOC(C)(C)C5)[nH]4)cc(F)c3-c3cc4cc(-c5cnc([C@@H]6CCCN6C(=O)[C@@H](NC(=O)OC)C(C)C)[nH]5)ccc4n32)s1
- EC90 [1]: 106 pM
- EC90 [2]: 46 pM
- bioavailability [14]: 1.2%
- AUC [15]: 0.23 µM·h
- clearance [16]: 9 mL/min/kg
- concentration at 24 h [19]: 2 nM
- EC90 [4]: 82 pM
- EC90 [5]: 155 pM
- EC90 [6]: 67 pM
- EC90 [7]: 349 pM
- EC90 [8]: 33 pM
- Cmax [17]: 20 nM
- half-life [18]: 5.9 h
